The target in test [1] is T1, Polyunsaturated fatty acid 5-lipoxygenase (Rattus norvegicus) (UniProt P12527).
T1 sequence (whole entry): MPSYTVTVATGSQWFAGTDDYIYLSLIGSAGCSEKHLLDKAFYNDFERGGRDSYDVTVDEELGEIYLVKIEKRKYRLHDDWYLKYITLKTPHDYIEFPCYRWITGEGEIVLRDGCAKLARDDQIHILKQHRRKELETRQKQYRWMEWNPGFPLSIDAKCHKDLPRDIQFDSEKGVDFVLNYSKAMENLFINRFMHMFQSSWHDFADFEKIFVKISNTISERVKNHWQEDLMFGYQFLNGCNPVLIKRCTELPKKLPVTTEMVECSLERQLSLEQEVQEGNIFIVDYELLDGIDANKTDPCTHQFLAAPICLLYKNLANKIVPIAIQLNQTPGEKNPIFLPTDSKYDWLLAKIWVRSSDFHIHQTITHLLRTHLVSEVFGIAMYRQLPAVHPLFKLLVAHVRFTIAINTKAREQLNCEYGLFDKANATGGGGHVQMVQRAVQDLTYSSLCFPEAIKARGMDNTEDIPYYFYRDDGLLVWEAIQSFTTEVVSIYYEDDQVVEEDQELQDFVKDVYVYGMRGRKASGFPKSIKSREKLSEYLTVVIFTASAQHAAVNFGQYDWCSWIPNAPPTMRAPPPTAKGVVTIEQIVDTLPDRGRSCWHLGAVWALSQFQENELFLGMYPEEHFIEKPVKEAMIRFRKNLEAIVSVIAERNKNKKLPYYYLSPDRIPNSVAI
Nature of the test: Inhibition of 5-lipoxygenase of rat basophilic leukemia cells at 30 uM. The format is cell-based. The following applies: RBL-1. In short, it runs like this:
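5-LO source was a crude enzyme preparation from broken rat basophilic leukemia (RBL-1) cells. Compounds were screened at a single concentration of 30 µM, and results are reported as percent inhibition.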

For test [2], the species on record is Cavia porcellus. Description: (§1) Inhibition of CCl4 induced lipid peroxidation (LPO) of guinea pig hepatic microsomes at 300 uM concentration. Format: functional. As to conditions: Liver. In short, it runs like this: (§2)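 Lipid peroxidation of polyunsaturated fatty acids in guinea pig liver microsomes was induced with CCl₄. Test compounds were used at 300 µM. Malondialdehyde (MDA) formation was quantified spectrophotometrically, and results are reported as percent inhibition.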

The target in test [3] is T2, Prostaglandin G/H synthase 1 (Ovis aries) (UniProt P05979).
T2 sequence (whole entry): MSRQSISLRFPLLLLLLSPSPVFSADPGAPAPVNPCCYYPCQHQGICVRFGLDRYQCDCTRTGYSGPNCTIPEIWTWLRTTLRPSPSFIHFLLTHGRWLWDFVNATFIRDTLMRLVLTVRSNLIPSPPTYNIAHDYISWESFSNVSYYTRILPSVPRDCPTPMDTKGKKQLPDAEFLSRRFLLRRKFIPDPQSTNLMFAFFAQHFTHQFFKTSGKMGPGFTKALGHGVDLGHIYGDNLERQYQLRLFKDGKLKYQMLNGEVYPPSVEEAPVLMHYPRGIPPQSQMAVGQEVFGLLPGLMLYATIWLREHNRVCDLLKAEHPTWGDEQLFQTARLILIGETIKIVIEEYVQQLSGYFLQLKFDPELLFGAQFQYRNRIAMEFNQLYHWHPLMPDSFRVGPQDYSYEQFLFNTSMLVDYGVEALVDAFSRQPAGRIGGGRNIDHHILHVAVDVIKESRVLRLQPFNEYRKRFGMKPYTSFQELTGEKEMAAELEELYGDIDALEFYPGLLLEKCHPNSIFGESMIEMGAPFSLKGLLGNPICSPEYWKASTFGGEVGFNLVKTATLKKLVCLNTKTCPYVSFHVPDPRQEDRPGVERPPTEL
Nature of the test: Inhibition of Prostaglandin G/H synthase 1 isolated from ram (sheep) seminal vesicle at 300 uM. Format: tissue-based.

Test [4] deals with T3, Prostaglandin G/H synthase 2 (Ovis aries) (UniProt P79208).
T3 sequence (whole entry): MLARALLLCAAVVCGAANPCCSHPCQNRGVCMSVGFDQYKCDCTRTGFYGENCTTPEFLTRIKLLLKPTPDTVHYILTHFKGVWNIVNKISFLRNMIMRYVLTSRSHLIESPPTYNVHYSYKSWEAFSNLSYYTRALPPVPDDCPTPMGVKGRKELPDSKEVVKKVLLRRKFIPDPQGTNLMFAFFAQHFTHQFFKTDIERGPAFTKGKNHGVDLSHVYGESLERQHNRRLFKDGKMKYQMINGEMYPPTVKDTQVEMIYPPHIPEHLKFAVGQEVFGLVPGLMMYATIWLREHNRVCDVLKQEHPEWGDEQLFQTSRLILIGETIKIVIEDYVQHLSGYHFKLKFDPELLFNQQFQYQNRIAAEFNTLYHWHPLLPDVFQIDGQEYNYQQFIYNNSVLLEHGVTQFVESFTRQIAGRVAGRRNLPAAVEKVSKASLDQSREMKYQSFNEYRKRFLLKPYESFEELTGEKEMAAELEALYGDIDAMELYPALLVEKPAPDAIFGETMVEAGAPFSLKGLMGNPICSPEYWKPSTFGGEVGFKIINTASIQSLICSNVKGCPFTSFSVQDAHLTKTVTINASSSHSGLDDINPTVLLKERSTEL
Description: Inhibition of Prostaglandin G/H synthase 2 from sheep placenta at 300 uM.

The target in test [5] is T4, Polyunsaturated fatty acid 5-lipoxygenase (Rattus norvegicus, UniProt P12527).
T4 sequence (P12527 whole entry): T1 sequence (whole entry)
Description: Inhibitory activity against 5-lipoxygenase obtained from rat basophilic leukemia cells. Summed up:
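IC50 was determined against 5-LO in a broken RBL-1 cell assay, using a crude enzyme preparation from rat basophilic leukemia cells.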

Test [6] is filed under the species Cavia porcellus. Described as §1. Format: functional. The following applies: Liver. Summed up:
as §2
This is another data set of the same source.

This note sets out measurements from ChEMBL document CHEMBL1131465, “Design, synthesis, and biological evaluation of conformationally constrained aci-reductone mimics of arachidonic acid” (J Med Chem, 1998).

Structures are written as SMILES.

Broadly, the inhibition is the percentage by which the read-out fell short of the control. In the case of `CCCSCc1ccccc1C#CCCC1OC(O)=C(O)C1=O` (stereo unspecified), the inhibition in test [1] was 82%; in the test filed under Cavia porcellus [2], 72%; in test [3] it was 38%; in test [4], 20%.

The IC50 is the concentration that gives 50% inhibition. In test [5], `O=C1C(O)=C(O)OC1CCC#Cc1ccccc1CSc1ccccc1` (stereo unspecified) registered a concentration for half-maximal inhibition (IC50) of 0.3 µM. In addition, the inhibition in test [1] was found to be 100%; in the test listed under Cavia porcellus [2], 61%; in test [3], 25%; in test [4], 15%.

Regarding `CCC/C=C\Cc1ccccc1C#CCCC1OC(O)=C(O)C1=O` (stereo unspecified), the concentration for half-maximal inhibition (IC50) in test [5] stood at 0.4 µM. The inhibition in test [1] was found to be 81%; in the test filed under Cavia porcellus [2], 72%; in test [3], 55%; in test [4], 28%.

As for `CCCCCSCc1ccccc1C#CCCC1OC(O)=C(O)C1=O` (stereo unspecified), the inhibition in test [1] is 90%; in the test listed under Cavia porcellus [2], 62%; in test [3], 67%; in test [4], 45%.

As for `C[C@H](C#Cc1ccc(Cc2ccc(F)cc2)s1)N(O)C(N)=O` [ATRELEUTON], the IC50 in test [5] turned out to be 0.023 µM.

Consider `CCCS(=O)(=O)Cc1ccccc1C#CCCC1OC(O)=C(O)C1=O` (stereo unspecified), for which the inhibition in test [1] came to 30%; in the test listed under Cavia porcellus [2] it was 60%; in test [3], 25%; in test [4], 12%.

Regarding `O=C1C(O)=C(O)OC1CCC#Cc1ccccc1` (stereo unspecified), the inhibition was determined as 58% in test [1], 62% in the test filed under Cavia porcellus [2], 5% in test [3] and 13% in test [4].

For `CC(=O)Oc1ccccc1C(=O)O`, the inhibition amounted to 0% in test [1], 4% in the test listed under Cavia porcellus [2], 76% in test [3] and 0% in test [4].

Regarding `Cc1c(C)c2c(c(C)c1O)CC[C@@](C)(CCC[C@H](C)CCC[C@H](C)CCCC(C)C)O2` [ALPHA-TOCOPHEROL], in the test filed under Cavia porcellus [6], 280 µM corresponded to half-maximal inhibition (IC50).

As to `Cc1ccccc1C#CCCC1OC(O)=C(O)C1=O` (stereo unspecified), the inhibition in test [1] was 43%; in the test listed under Cavia porcellus [2], 59%; in test [3] it was 8%; in test [4], 18%.

Turning to `CCCCS(=O)(=O)Nc1ccccc1C#CCCC1OC(O)=C(O)C1=O` (stereo unspecified), the inhibition in test [1] amounted to 81%; in the test listed under Cavia porcellus [2], 75%; in test [3] it was 8%; in test [4], 23%.

As to `CCC/C=C\Cc1ccccc1/C=C\CCC1OC(O)=C(O)C1=O` (stereo unspecified), the inhibition in test [1] turned out to be 99%; in the test listed under Cavia porcellus [2], 68%; in test [3], 37%; in test [4] it was 28%.

In test [5], `O=C1C(O)=C(O)OC1CCC#Cc1ccc(Cc2ccc(F)cc2)s1` (stereo unspecified) showed an IC50 of 0.16 µM. This molecule returned an inhibition in test [1] of 100%.
